Values after ≈ are worked out from the molar mass of the structure shown. Active and inactive are the calls of the source. No cut-off for these calls is given here.
Tests used:
[1] = tested on: Streptococcus; test: Antimicrobial activity against hemolytic Streptococcus Group B CMCC 32210 by broth microdilution method; type: functional
In short: (§1)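 Two-fold broth microdilution in Mueller-Hinton broth. Compound in DMSO added to bacterial culture at 5 × 10^5 cells/ml, starting at 64 µg/ml, then serially doubled down. Incubated at 37 °C overnight and read as OD600. MIC taken as the minimum inhibitory concentration, obtained in at least two independent experiments.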

[2] = tested on: Escherichia coli; test: Antimicrobial activity against Escherichia coli ATCC 25922 by broth microdilution method; type: functional; in short: as §1
[3] = tested on: Staphylococcus aureus; test: Antimicrobial activity against Staphylococcus aureus ATCC 25923 by broth microdilution method; type: functional; in short: as §1
[4] = tested on: Pseudomonas aeruginosa; test: Antimicrobial activity against Pseudomonas aeruginosa ATCC 27853 by broth microdilution method; type: functional; in short: as §1
[5] = tested on: Enterococcus faecalis; test: Antimicrobial activity against Enterococcus faecalis ATCC 29212 by broth microdilution method; type: functional; in short: as §1
[6] = tested on: Candida albicans; test: Antifungal activity against Candida albicans ATCC 10231 by broth microdilution method; type: functional
[7] = tested on: Salmonella enterica subsp. enterica serovar Paratyphi B; test: Antimicrobial activity against Salmonella paratyphi B CMCC 50094 by broth microdilution method; type: functional
In short: (§2)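 Two-fold serial dilution in Mueller-Hinton broth, starting at 64 µg/ml. Compound was added as a DMSO solution to bacterial culture at 5 × 10^5 cells/ml, then double-diluted. Plates were incubated overnight at 37 °C and OD600 was read. MIC was taken from at least two independent experiments.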

[8] = tested on: Staphylococcus aureus; test: Antimicrobial activity against methicillin-resistant Staphylococcus aureus ATCC 43300 by broth microdilution method; type: functional; in short: as §2
[9] = tested on: Staphylococcus epidermidis; test: Antimicrobial activity against Staphylococcus epidermidis ATCC 12228 by broth microdilution method; type: functional; in short: as §1
[10] = tested on: Staphylococcus aureus; test: Ratio of MIC for vancomycin to compound for methicillin-resistant Staphylococcus aureus ATCC 43300 by broth microdilution method; type: functional
[11] = tested on: Escherichia coli; conditions: 1 to 125 uM
[12] = tested on: Staphylococcus aureus; test: Inhibition of Staphylococcus aureus topoisomerase 4-mediated relaxation of supercoiled pBR322 DNA at 1 uM after 30 mins by agarose gel electrophoretic analysis
In short: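 Relaxation assay with 1 U Topo IV and 0.5 µg supercoiled pBR322 DNA in HEPES–KOH pH 7.6 buffer (potassium glutamate, magnesium acetate, DTT, 1 mM ATP, BSA), 37 °C for 30 min. Stopped with chloroform/iso-amyl alcohol (24:1), then run on 1% agarose gel in TAE at 5 V/cm.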

[13] = molecular target: DNA gyrase (Staphylococcus aureus) (UniProt P0A0K8+P20831); test: Inhibition of Staphylococcus aureus DNA gyrase supercoiling activity using pHOT1 DNA as substrate at 125 uM after 60 mins by agarose gel electrophoretic analysis; type: protein-complex assay
In short: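 Supercoiling assay with 1 U DNA gyrase (E. coli or S. aureus) and 0.5 µg relaxed pHOT1 DNA in Tris–HCl pH 7.5 buffer (KCl, MgCl2, DTT, spermidine, 1 mM ATP, glycerol, BSA), ± compound, 37 °C for 60 min. Stopped with proteinase K, run on 1% agarose in TAE at 3 V/cm, stained with Gel Red and imaged under UV.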

[14] = tested on: Escherichia coli; test: Inhibition of Escherichia coli topoisomerase 4 assessed as decatenation of kDNA at 25 uM after 30 mins by electrophoresis
In short: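 Decatenation assay with 1 U Topo IV and 200 ng catenated kDNA in HEPES–KOH pH 7.6 buffer (potassium glutamate, magnesium acetate, DTT, 1 mM ATP, BSA), 37 °C for 30 min. Stopped with chloroform/iso-amyl alcohol (24:1), then run on 1% agarose gel in TAE at 10 V/cm.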

Sequence of DNA gyrase (Staphylococcus aureus) (P0A0K8 2-644 limits assumed): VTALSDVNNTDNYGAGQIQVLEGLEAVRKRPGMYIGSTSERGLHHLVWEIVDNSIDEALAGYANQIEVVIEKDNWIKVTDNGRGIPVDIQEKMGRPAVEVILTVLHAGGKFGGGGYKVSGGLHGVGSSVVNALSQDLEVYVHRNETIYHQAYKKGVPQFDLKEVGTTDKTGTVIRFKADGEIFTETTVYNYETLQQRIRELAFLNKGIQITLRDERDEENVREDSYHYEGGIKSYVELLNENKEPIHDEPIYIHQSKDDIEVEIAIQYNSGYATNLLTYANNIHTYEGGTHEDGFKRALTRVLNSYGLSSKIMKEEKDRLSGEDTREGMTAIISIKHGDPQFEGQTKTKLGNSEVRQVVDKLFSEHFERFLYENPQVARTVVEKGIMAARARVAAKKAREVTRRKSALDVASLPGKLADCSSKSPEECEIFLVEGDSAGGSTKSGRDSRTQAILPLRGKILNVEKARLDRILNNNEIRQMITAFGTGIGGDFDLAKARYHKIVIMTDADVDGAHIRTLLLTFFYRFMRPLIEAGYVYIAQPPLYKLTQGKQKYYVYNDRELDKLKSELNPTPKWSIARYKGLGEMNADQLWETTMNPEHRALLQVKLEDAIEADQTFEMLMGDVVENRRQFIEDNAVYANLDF
Sequence of DNA gyrase (Staphylococcus aureus) (P20831 whole entry partner): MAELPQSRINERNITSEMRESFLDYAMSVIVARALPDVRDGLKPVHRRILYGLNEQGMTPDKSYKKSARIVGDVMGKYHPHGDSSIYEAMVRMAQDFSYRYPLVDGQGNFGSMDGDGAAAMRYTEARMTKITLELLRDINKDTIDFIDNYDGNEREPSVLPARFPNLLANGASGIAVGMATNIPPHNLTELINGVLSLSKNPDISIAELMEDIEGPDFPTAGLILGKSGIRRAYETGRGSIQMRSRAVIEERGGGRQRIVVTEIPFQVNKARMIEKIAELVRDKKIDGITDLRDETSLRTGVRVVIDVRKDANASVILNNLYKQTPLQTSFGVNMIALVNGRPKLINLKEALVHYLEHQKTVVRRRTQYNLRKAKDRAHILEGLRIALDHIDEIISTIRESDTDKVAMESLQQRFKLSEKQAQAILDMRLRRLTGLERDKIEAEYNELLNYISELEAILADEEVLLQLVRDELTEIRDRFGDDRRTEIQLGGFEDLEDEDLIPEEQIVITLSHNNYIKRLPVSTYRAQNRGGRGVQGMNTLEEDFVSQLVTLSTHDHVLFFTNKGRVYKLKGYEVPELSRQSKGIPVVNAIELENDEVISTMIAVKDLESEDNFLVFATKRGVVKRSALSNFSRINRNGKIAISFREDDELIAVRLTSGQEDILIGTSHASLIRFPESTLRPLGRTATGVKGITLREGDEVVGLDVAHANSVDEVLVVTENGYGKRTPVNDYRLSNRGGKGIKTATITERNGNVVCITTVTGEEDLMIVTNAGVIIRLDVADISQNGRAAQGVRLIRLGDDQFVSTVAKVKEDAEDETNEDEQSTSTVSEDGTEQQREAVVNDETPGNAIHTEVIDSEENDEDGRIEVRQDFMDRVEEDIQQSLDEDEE

| Compound | MIC [1] [µg/mL] | MIC [2] [µg/mL] | MIC [3] [µg/mL] | MIC [4] [µg/mL] | MIC [5] [µg/mL] | MIC [6] [µg/mL] | MIC [7] [µg/mL] | MIC [8] [µg/mL] | MIC [9] [µg/mL] | Ratio [10] | inhibition [11] | inhibition [12] | inhibition [13] | inhibition [14] |
| --- | --- | --- | --- | --- | --- | --- | --- | --- | --- | --- | --- | --- | --- | --- |
| O=C1c2cccnc2C(=O)c2c1c(C(=O)OCCN1CCCCC1)c1ccc(Br)cn21 | 0.031 (≈ 0.0643 µM) | 4 (≈ 8.29 µM) | 0.063 (≈ 0.131 µM) | > 64 | 0.031 (≈ 0.0643 µM) | > 64 | 16 (≈ 33.2 µM) | 0.5 (≈ 1.04 µM) | 0.063 (≈ 0.131 µM) | – | – | – | – | – |
| O=C1c2cccnc2C(=O)c2c1c(C(=O)N1CCCC1)c1ccc(Br)cn21 | 16 (≈ 37.7 µM) | > 64 | 8 (≈ 18.9 µM) | > 64 | > 64 | > 64 | > 64 | 64 (≈ 151 µM) | 32 (≈ 75.4 µM) | – | – | – | – | – |
| CC(=O)N1CCN(C(=O)c2c3c(n4cc(Br)ccc24)C(=O)c2ncccc2C3=O)CC1 | 16 (≈ 33.2 µM) | > 64 | 64 (≈ 133 µM) | > 64 | > 64 | > 64 | > 64 | > 64 | > 64 | – | – | – | – | – |
| O=C1c2cccnc2C(=O)c2c1c(C(=O)N1CCOCC1)c1ccc(Br)cn21 | 16 (≈ 36.3 µM) | > 64 | 16 (≈ 36.3 µM) | > 64 | > 64 | > 64 | > 64 | 64 (≈ 145 µM) | 32 (≈ 72.7 µM) | – | – | – | – | – |
| CN(C)CCCNC(=O)c1c2c(n3cc(Br)ccc13)C(=O)c1ncccc1C2=O | 1 (≈ 2.2 µM) | > 64 | 4 (≈ 8.79 µM) | > 64 | 4 (≈ 8.79 µM) | > 64 | > 64 | 4 (≈ 8.79 µM) | 8 (≈ 17.6 µM) | – | – | – | – | – |
| CCN(CC)CCCNC(=O)c1c2c(n3cc(Br)ccc13)C(=O)c1ncccc1C2=O | 1 (≈ 2.07 µM) | > 64 | 8 (≈ 16.6 µM) | > 64 | 4 (≈ 8.28 µM) | > 64 | > 64 | 8 (≈ 16.6 µM) | 4 (≈ 8.28 µM) | – | – | – | – | – |
| O=C1c2cccnc2C(=O)c2c1c(C(=O)OCCN1CCOCC1)c1ccc(Br)cn21 | 0.063 (≈ 0.13 µM) | 32 (≈ 66.1 µM) | 0.25 (≈ 0.516 µM) | > 64 | 0.13 (≈ 0.268 µM) | > 64 | > 64 | 0.25 (≈ 0.516 µM) | 0.25 (≈ 0.516 µM) | – | – | – | – | – |
| O=C1c2cccnc2C(=O)c2c1c(C(=O)OCCF)c1ccc(Br)cn21 | 0.031 (≈ 0.0743 µM) | > 64 | 0.031 (≈ 0.0743 µM) | > 64 | 0.016 (≈ 0.0384 µM) | > 64 | > 64 | 0.063 (≈ 0.151 µM) | 0.016 (≈ 0.0384 µM) | 16 | – | – | – | – |
| CN1CCN(C(=O)c2c3c(n4cc(Br)ccc24)C(=O)c2ncccc2C3=O)CC1 | 8 (≈ 17.6 µM) | > 64 | 16 (≈ 35.3 µM) | > 64 | > 64 | > 64 | > 64 | 32 (≈ 70.6 µM) | 32 (≈ 70.6 µM) | – | – | – | – | – |
| O=C1c2cccnc2C(=O)c2c1c(C(=O)NCCCN1CCCCC1)c1ccc(Br)cn21 | 1 (≈ 2.02 µM) | > 64 | 2 (≈ 4.04 µM) | > 64 | 2 (≈ 4.04 µM) | > 64 | > 64 | 4 (≈ 8.07 µM) | 8 (≈ 16.1 µM) | – | – | – | – | – |
| O=C1c2cccnc2C(=O)c2c1c(C(=O)OCC(F)(F)F)c1ccc(Br)cn21 | 0.031 (≈ 0.0684 µM) | > 64 | 0.031 (≈ 0.0684 µM) | > 64 | 0.016 (≈ 0.0353 µM) | > 64 | > 64 | 0.031 (≈ 0.0684 µM) | 0.016 (≈ 0.0353 µM) | 32 | – | – | – | – |
| O=C1c2cccnc2C(=O)c2c1c(C(=O)NCCN1CCCC1)c1ccc(Br)cn21 | 0.5 (≈ 1.07 µM) | > 64 | 4 (≈ 8.56 µM) | > 64 | 2 (≈ 4.28 µM) | > 64 | > 64 | 4 (≈ 8.56 µM) | 1 (≈ 2.14 µM) | – | – | – | – | – |
| O=C1c2cccnc2C(=O)c2c1c(C(=O)NCCN1CCOCC1)c1ccc(Br)cn21 | 0.5 (≈ 1.03 µM) | 64 (≈ 132 µM) | 1 (≈ 2.07 µM) | 64 (≈ 132 µM) | 4 (≈ 8.28 µM) | > 64 | > 64 | 8 (≈ 16.6 µM) | 4 (≈ 8.28 µM) | – | – | – | – | – |
| O=C1c2cccnc2C(=O)c2c1c(C(=O)NCCCN1CCCC1)c1ccc(Br)cn21 | 1 (≈ 2.08 µM) | > 64 | 8 (≈ 16.6 µM) | > 64 | 4 (≈ 8.31 µM) | > 64 | > 64 | 4 (≈ 8.31 µM) | 4 (≈ 8.31 µM) | – | – | – | – | – |
| O=C(O)c1cn(C2CC2)c2cc(N3CCNCC3)c(F)cc2c1=O | – | – | – | – | – | – | – | – | – | – | Active | Active | inactive | Active |
| CC1(C)S[C@@H]2[C@H](NC(=O)Cc3ccccc3)C(=O)N2[C@H]1C(=O)O [PENICILLIN G] | < 0.031 | 64 (≈ 191 µM) | < 0.031 | > 64 | 2 (≈ 5.98 µM) | – | 2 (≈ 5.98 µM) | > 64 | 16 (≈ 47.8 µM) | – | – | – | – | – |
| COC(=O)c1c2c(n3cc(Br)ccc13)C(=O)c1ncccc1C2=O | 0.031 (≈ 0.0805 µM) | 64 (≈ 166 µM) | 0.031 (≈ 0.0805 µM) | > 64 | 0.031 (≈ 0.0805 µM) | > 64 | > 64 | 0.063 (≈ 0.164 µM) | 0.016 (≈ 0.0415 µM) | 16 | – | – | – | – |
| O=C1c2cccnc2C(=O)c2c1c(C(=O)NCCN1CCCCC1)c1ccc(Br)cn21 | 0.5 (≈ 1.04 µM) | 64 (≈ 133 µM) | 1 (≈ 2.08 µM) | 64 (≈ 133 µM) | 2 (≈ 4.15 µM) | > 64 | 64 (≈ 133 µM) | 2 (≈ 4.15 µM) | 1 (≈ 2.08 µM) | – | – | – | – | – |
| CCN(CC)CCNC(=O)c1c2c(n3cc(Br)ccc13)C(=O)c1ncccc1C2=O | 0.5 (≈ 1.07 µM) | > 64 | 4 (≈ 8.52 µM) | > 64 | 4 (≈ 8.52 µM) | > 64 | > 64 | 4 (≈ 8.52 µM) | 2 (≈ 4.26 µM) | – | – | – | – | – |
| CN(C)CCNC(=O)c1c2c(n3cc(Br)ccc13)C(=O)c1ncccc1C2=O | 0.5 (≈ 1.13 µM) | > 64 | 4 (≈ 9.06 µM) | > 64 | 1 (≈ 2.27 µM) | > 64 | > 64 | 4 (≈ 9.06 µM) | 2 (≈ 4.53 µM) | – | – | – | – | – |
| O=C1c2cccnc2C(=O)c2c1c(C(=O)NCCCN1CCOCC1)c1ccc(Br)cn21 | 1 (≈ 2.01 µM) | > 64 | 8 (≈ 16.1 µM) | > 64 | 4 (≈ 8.04 µM) | > 64 | > 64 | 4 (≈ 8.04 µM) | 4 (≈ 8.04 µM) | – | – | – | – | – |
| CCN(CC)C(=O)c1c2c(n3cc(Br)ccc13)C(=O)c1ncccc1C2=O | 8 (≈ 18.8 µM) | > 64 | 8 (≈ 18.8 µM) | > 64 | 16 (≈ 37.5 µM) | > 64 | > 64 | 16 (≈ 37.5 µM) | 16 (≈ 37.5 µM) | – | – | – | – | – |
| CN(C)CCOC(=O)c1c2c(n3cc(Br)ccc13)C(=O)c1ncccc1C2=O | 0.031 (≈ 0.0701 µM) | 2 (≈ 4.52 µM) | 0.13 (≈ 0.294 µM) | > 64 | 0.13 (≈ 0.294 µM) | > 64 | 1 (≈ 2.26 µM) | 0.13 (≈ 0.294 µM) | 0.13 (≈ 0.294 µM) | – | – | – | – | – |
| O=C1c2cccnc2C(=O)c2c1c(C(=O)N1CCSCC1)c1ccc(Br)cn21 | 64 (≈ 140 µM) | > 64 | > 64 | > 64 | > 64 | > 64 | > 64 | 64 (≈ 140 µM) | > 64 | – | – | – | – | – |
